ChEMBL document CHEMBL3297703, “Novel quinuclidinyl heteroarylcarbamate derivatives as muscarinic receptor antagonists” (Bioorg Med Chem, 2014)
Active and inactive are the calls of the source. The rule behind the calls is not given here.

Legend:
Rattus norvegicus [1] = species on record: Rattus norvegicus; assay: Effect on CCh-induced salivation in Sprague-Dawley rat after 24 hrs; assay type: ADME, organism-based; conditions: in vivo
Method in brief: (§1)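 Anaesthetised, cannulated male Sprague-Dawley rats dosed once intratracheally; 24 h later CCh (30 μg/kg) given, with bronchoconstriction (airway pressure via transducer) and salivation (net weight gain of cotton balls in oral cavity) recorded together in the same animal.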

Rattus norvegicus [2] = assay: Bronchodilatory effect in it dosed Sprague-Dawley rat assessed as inhibition of CCh-induced bronchoconstriction after 24 hrs; assay type: functional; conditions: read-out: ID50 (the source's name); method in brief: as §1
Rattus norvegicus [3] = species on record: Rattus norvegicus; assay: Ratio of ID50 for effect on CCh-induced salivation in Sprague-Dawley rat to ID50 for inhibition of CCh-induced bronchoconstriction Sprague-Dawley rat
[4] = target: Muscarinic acetylcholine receptor M3 (Rattus norvegicus) (UniProt P08483); assay: Displacement of [3H]-NMS from Sprague-Dawley rat muscarinic M3 receptor in submandibular gland measured after single/double washout
Muscarinic acetylcholine receptor M3 (Rattus norvegicus), sequence (P08483 whole entry, looked up): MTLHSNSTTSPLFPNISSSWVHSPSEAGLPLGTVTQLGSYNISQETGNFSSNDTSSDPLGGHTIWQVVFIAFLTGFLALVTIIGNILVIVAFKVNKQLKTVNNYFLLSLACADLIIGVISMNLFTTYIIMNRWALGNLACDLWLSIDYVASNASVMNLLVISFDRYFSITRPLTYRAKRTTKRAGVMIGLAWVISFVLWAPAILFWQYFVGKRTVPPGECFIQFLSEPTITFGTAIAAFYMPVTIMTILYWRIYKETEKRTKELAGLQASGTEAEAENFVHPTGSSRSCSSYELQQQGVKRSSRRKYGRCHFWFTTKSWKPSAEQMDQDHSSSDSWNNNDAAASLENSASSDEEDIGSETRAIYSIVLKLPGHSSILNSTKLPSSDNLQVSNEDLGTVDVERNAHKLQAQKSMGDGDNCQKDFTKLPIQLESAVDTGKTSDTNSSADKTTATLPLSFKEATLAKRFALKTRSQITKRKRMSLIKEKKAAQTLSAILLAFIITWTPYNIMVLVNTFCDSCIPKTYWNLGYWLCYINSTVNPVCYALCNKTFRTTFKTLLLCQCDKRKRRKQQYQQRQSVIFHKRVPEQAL

Rattus norvegicus [5] = assay: Bronchodilatory effect in it dosed Sprague-Dawley rat assessed as inhibition of CCh-induced bronchoconstriction at 15 mins to 1 hr; assay type: functional, organism-based
Rattus norvegicus [6] = assay: Bronchodilatory effect in Sprague-Dawley rat assessed as inhibition of CCh-induced bronchoconstriction at 0.5 ug/kg, it after 0.5 hrs; assay type: functional
Method in brief: (§2)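 Male Sprague-Dawley rats (250–400 g) anaesthetised with pentobarbital sodium (50 mg/kg i.p.), tracheally cannulated, given pancuronium bromide 0.2 mg/kg i.v. Compound given intratracheally at 0.5 μg/kg; CCh 30 μg/kg challenge at 0.25, 0.5, 2 or 24 h post-dose; airway pressure by pressure transducer. Inhibition expressed as mean percentage of control value, n = 3.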

[7] = target: Muscarinic acetylcholine receptor M3 (Rattus norvegicus, UniProt P08483); assay: Displacement of [3H]-NMS from Sprague-Dawley rat muscarinic M3 receptor in submandibular gland
Muscarinic acetylcholine receptor M3, sequence (P08483 whole entry): as the sequence (P08483 whole entry, looked up) above

[8] = target: T1, Muscarinic acetylcholine receptor M1 (Rattus norvegicus, UniProt P08482); assay: Displacement of [3H]-NMS from Sprague-Dawley rat muscarinic M1 receptor in cortex membrane; assay type: cell membranes
T1 sequence (P08482 whole entry): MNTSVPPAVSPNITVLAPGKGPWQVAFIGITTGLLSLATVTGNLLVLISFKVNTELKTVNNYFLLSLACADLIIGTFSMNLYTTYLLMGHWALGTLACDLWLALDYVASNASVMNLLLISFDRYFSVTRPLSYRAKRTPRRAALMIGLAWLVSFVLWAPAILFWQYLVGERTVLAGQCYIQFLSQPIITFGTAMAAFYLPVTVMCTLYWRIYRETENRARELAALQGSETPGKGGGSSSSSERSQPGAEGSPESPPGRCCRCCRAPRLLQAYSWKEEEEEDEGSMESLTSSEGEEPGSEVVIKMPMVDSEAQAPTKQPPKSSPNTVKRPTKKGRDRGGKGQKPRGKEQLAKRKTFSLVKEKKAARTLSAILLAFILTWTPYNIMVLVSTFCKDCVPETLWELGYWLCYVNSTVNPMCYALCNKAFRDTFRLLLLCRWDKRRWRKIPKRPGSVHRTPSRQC

Rattus norvegicus [9] = assay: Bronchodilatory effect in Sprague-Dawley rat assessed as inhibition of CCh-induced bronchoconstriction at 0.5 ug/kg, it after 0.25 hrs; assay type: functional; method in brief: as §2
[10] = target: T2, Muscarinic acetylcholine receptor M2 (Rattus norvegicus, UniProt P10980); assay: Displacement of [3H]-NMS from Sprague-Dawley rat muscarinic M2 receptor in heart
T2 sequence (P10980 whole entry): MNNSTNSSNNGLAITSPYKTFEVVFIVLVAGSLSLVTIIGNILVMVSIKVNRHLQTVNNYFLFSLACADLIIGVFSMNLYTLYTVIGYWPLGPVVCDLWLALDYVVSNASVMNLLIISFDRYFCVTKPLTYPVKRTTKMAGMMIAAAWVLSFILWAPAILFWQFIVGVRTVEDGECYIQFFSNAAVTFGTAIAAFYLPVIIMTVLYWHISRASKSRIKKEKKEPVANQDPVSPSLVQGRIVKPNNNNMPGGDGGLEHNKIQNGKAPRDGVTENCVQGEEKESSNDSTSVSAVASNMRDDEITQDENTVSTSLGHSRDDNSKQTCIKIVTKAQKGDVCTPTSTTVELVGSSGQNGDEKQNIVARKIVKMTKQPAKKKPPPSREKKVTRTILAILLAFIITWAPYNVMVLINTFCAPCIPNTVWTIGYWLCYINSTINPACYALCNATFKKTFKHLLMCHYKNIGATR

Rattus norvegicus [11] = assay: Bronchodilatory effect in Sprague-Dawley rat assessed as inhibition of CCh-induced bronchoconstriction at 0.5 ug/kg, it after 2 hrs; assay type: functional; method in brief: as §2
[12] = Drug uptake in it dosed Sprague-Dawley rat submandibular gland after 24 hrs; assay type: ADME, organism-based; conditions: in vivo
Lung = assay: Drug uptake in it dosed Sprague-Dawley rat lung after 24 hrs; assay type: ADME, organism-based; conditions: in vivo, inhaled_or_intranasal
Rattus norvegicus [13] = assay: Bronchodilatory effect in Sprague-Dawley rat assessed as inhibition of CCh-induced bronchoconstriction at 0.5 ug/kg, it after 24 hrs; assay type: functional; method in brief: as §2

O=C(O[C@H]1C[N+]2(CCCOc3ccccc3)CCC1CC2)C(O)(c1cccs1)c1cccs1.[Br-] [ACLIDINIUM BROMIDE]
ID50 (Rattus norvegicus [1]): 9.4 µg/kg | ED50 (Rattus norvegicus [2]): 0.4 µg/kg | Ratio (Rattus norvegicus [3]): 24

C[N+]12CCC(OC(=O)Nc3ncsc3-c3cccc(Cl)c3)(CC1)CC2 [listing 1 of 2 here]
inhibition [4]: inactive | inhibition (Rattus norvegicus [5]): Active

C[N+]12CCC(CC1)[C@@H](OC(=O)Nc1ncsc1-c1cccc(Cl)c1)C2
inhibition in vivo at 0.0005 mg/kg (Rattus norvegicus [6]): 64% | Ki [7]: 0.25 nM | Ki [8]: 0.31 nM | inhibition in vivo at 0.0005 mg/kg (Rattus norvegicus [9]): 64% | Ki [10]: 1.2 nM | inhibition in vivo at 0.0005 mg/kg (Rattus norvegicus [11]): 50%

C[N+]12CCC(OC(=O)Nc3ncsc3-c3cccc(C(F)(F)F)c3)(CC1)CC2
Ki [7]: 1.8 nM | Ki [8]: 2.3 nM | Ki [10]: 14 nM

C[N+]12CCC(OC(=O)Nc3ncsc3-c3cccc(Cl)c3)(CC1)CC2.[Br-]
Drug uptake [12]: Active | ID50 (Rattus norvegicus [1]): 4.2 µg/kg | ED50 (Rattus norvegicus [2]): 0.08 µg/kg | Ratio (Rattus norvegicus [3]): 53 | Drug uptake (Lung): Active

O=C(Nc1scnc1-c1ccccc1)O[C@H]1CN2CCC1CC2
Ki [7]: 12 nM | Ki [8]: 8.7 nM | Ki [10]: 39 nM

O=C(Nc1sccc1-c1ccccc1)OC12CCN(CC1)CC2
Ki [7]: 0.12 nM | Ki [8]: 0.33 nM | Ki [10]: 1.4 nM

O=C(Nc1ncoc1-c1ccccc1)O[C@H]1CN2CCC1CC2
Ki [7]: 9.7 nM | Ki [8]: 8.7 nM | Ki [10]: 59 nM

C[N+]12CCC(OC(=O)Nc3ncsc3-c3ccc(F)cc3)(CC1)CC2
Ki [7]: 0.1 nM | Ki [8]: 0.073 nM | Ki [10]: 0.21 nM

O=C(Nc1cscc1-c1ccccc1)OC12CCN(CC1)CC2
Ki [7]: 0.21 nM | Ki [8]: 0.51 nM | Ki [10]: 3.6 nM

C[N+]12CCC(OC(=O)Nc3ncsc3-c3cccc(Cl)c3)(CC1)CC2 [listing 2 of 2 here]
inhibition in vivo at 0.0005 mg/kg (Rattus norvegicus [6]): 67% | Ki [7]: 0.049 nM | Ki [8]: 0.041 nM | inhibition in vivo at 0.0005 mg/kg (Rattus norvegicus [9]): 67% | inhibition in vivo at 0.0005 mg/kg (Rattus norvegicus [13]): 82% | Ki [10]: 0.053 nM | inhibition in vivo at 0.0005 mg/kg (Rattus norvegicus [11]): 84%

O=C(Nc1ccccc1-c1ccccc1)OC12CCN(CC1)CC2
Ki [7]: 0.14 nM | Ki [8]: 0.32 nM | Ki [10]: 3.8 nM

C[N+]12CCC(CC1)[C@@H](OC(=O)Nc1ncsc1-c1ccccc1)C2
inhibition in vivo at 0.0005 mg/kg (Rattus norvegicus [6]): 62% | Ki [7]: 0.37 nM | Ki [8]: 0.37 nM | inhibition in vivo at 0.0005 mg/kg (Rattus norvegicus [9]): 74% | inhibition in vivo at 0.0005 mg/kg (Rattus norvegicus [13]): 14% | Ki [10]: 1.2 nM | inhibition in vivo at 0.0005 mg/kg (Rattus norvegicus [11]): 54%

O=C(Nc1ncsc1-c1ccccc1)OC12CCN(CC1)CC2
Ki [8]: 0.39 nM | Ki [10]: 0.8 nM

C[N+]12CCC(OC(=O)Nc3ncsc3-c3cc(Cl)cc(Cl)c3)(CC1)CC2
Ki [7]: 0.12 nM | Ki [8]: 0.12 nM | Ki [10]: 0.64 nM

C[N+]1(C)[C@@H]2C[C@@H](OC(=O)C(O)(c3cccs3)c3cccs3)C[C@H]1[C@@H]1O[C@@H]12.O.[Br-] [TIOTROPIUM BROMIDE]
inhibition in vivo at 0.0005 mg/kg (Rattus norvegicus [6]): 59% | Drug uptake [12]: Active | Ki [7]: 0.3 nM | Ki [8]: 0.16 nM | ID50 (Rattus norvegicus [1]): 1.9 µg/kg | inhibition [4]: Active | inhibition in vivo at 0.0005 mg/kg (Rattus norvegicus [9]): 44% | inhibition in vivo at 0.0005 mg/kg (Rattus norvegicus [13]): 78% | ED50 (Rattus norvegicus [2]): 0.12 µg/kg | Ratio (Rattus norvegicus [3]): 16 | Drug uptake (Lung): Active | Ki [10]: 0.15 nM | inhibition in vivo at 0.0005 mg/kg (Rattus norvegicus [11]): 83%

O=C(Nc1ccsc1-c1ccccc1)O[C@H]1CN2CCC1CC2
Ki [7]: 0.19 nM | Ki [8]: 0.19 nM | Ki [10]: 0.82 nM

O=C(Nc1ncsc1-c1ccccc1)O[C@H]1CN2CCC1CC2
Ki [7]: 0.93 nM | Ki [8]: 0.75 nM | Ki [10]: 1.9 nM

O=C(Nc1ccsc1-c1ccccc1)O[C@@H]1CN2CCC1CC2
Ki [7]: 4 nM | Ki [8]: 4.6 nM | Ki [10]: 13 nM

CC(C)[N+]1(C)C2CCC1CC(OC(=O)C(CO)c1ccccc1)C2 (stereo not drawn)
inhibition in vivo at 0.0005 mg/kg (Rattus norvegicus [6]): 85% | inhibition [4]: inactive | inhibition in vivo at 0.0005 mg/kg (Rattus norvegicus [9]): 70% | inhibition in vivo at 0.0005 mg/kg (Rattus norvegicus [13]): 15% | inhibition in vivo at 0.0005 mg/kg (Rattus norvegicus [11]): 83%

C[N+]1(C)CCC(OC(=O)C(O)(c2ccccc2)C2CCCC2)C1.[Br-] (stereo not drawn) [GLYCOPYRRONIUM BROMIDE]
inhibition (Rattus norvegicus [5]): Active | ED50 (Rattus norvegicus [2]): 3.4 µg/kg

O=C(Nc1ccsc1-c1ccccc1)OC12CCN(CC1)CC2
Ki [7]: 0.056 nM | Ki [8]: 0.095 nM | Ki [10]: 0.46 nM

C[N+]12CCC(OC(=O)Nc3ccsc3-c3ccccc3)(CC1)CC2
inhibition in vivo at 0.0005 mg/kg (Rattus norvegicus [6]): 78% | Ki [7]: 0.02 nM | Ki [8]: 0.02 nM | inhibition in vivo at 0.0005 mg/kg (Rattus norvegicus [9]): 42% | Ki [10]: 0.027 nM | inhibition in vivo at 0.0005 mg/kg (Rattus norvegicus [11]): 86%

C[N+]12CCC(OC(=O)Nc3ncsc3-c3ccccc3)(CC1)CC2
Ki [7]: 0.064 nM | Ki [8]: 0.055 nM | inhibition in vivo at 0.0005 mg/kg (Rattus norvegicus [13]): 61% | Ki [10]: 0.12 nM
